In article PMC8919062 (European journal of medicinal chemistry, 2021):

Experiments:
[1] = test system: Class I/IIb HDACs; assay: class-distinguishing fluorogenic substrates whole-cell assay, class I/IIb, L3.6; format: cell-based; conditions: read-out: IC50 Class I/IIb HDACs, L3.6 cells
Outline: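 Whole cells incubated with 200 µM Boc-Lys-Ac (class-I/IIb selective substrate) in RPMI without phenol red plus 0.1% FBS, 3 h at 37 °C. Test compound given as an 11-point curve at 5% final DMSO; 5 µM trichostatin A served as positive control and DMSO alone as negative control. Trypsin developer (2.5 mg/mL, with tween 80) added for 1 h to lyse cells and release fluorophore. Read at ex 360 / em 460 nm; IC50 by nonlinear fit.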

[2] = test system: indigenous class-IIa HDACs; conditions: read-out: IC50 binding to indigenous class-IIa HDACs; THP-1 cells; ref [19]; cited from earlier work
[3] = test system: HDAC5; conditions: read-out: IC50 HDAC5 non-cell-based inhibition; ref [19],[20]; cited from earlier work
[4] = test system: HDAC4; conditions: read-out: IC50 HDAC4 non-cell-based inhibition; ref [19],[20]; cited from earlier work
[5] = test system: Other HDACS; assay: fluorogenic assay against recombinant HDAC proteins, other HDACs; format: biochemical, human; conditions: read-out: IC50 Other HDACS
Outline: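 Recombinant human HDACs screened with commercial fluorogenic enzyme assay kits, following the manufacturer protocol, at 9 dilutions of test compound. Fluorescence read on a microplate reader. IC50 from nonlinear curve fit of % HDAC activity inhibition vs compound concentration.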

[6] = test system: HDAC9; conditions: in words; ref [19],[20]; cited from earlier work
[7] = test system: Class I/IIb HDACs; assay: class-distinguishing fluorogenic substrates whole-cell assay, class I/IIb, HT-29; format: cell-based; conditions: read-out: IC50 Class-I/IIb, HT-29 cells, Boc-Lys-Ac substrate
[8] = test system: Class IIa HDACs; assay: class-distinguishing fluorogenic substrates whole-cell assay, class IIa, HT-29; format: cell-based; conditions: read-out: IC50 Class-IIa, HT-29 cells, Boc-Lys-TFA substrate

Compound: CC(C)(CNC(=O)c1cccc(-c2noc(C(F)(F)F)n2)c1)c1coc(-c2ccccc2)n1 [TMP195]
- IC50 [1]: > 5 µM
- IC50 [2]: 0.3 µM
- IC50 [3]: > 0.1 µM
- IC50 [4]: > 0.1 µM
- IC50 [5]: > 5 µM
- IC50 HDAC9 non-cell-based inhibition [6]: low nM range

Compound: N-(3-(benzylamino)-2,2-dimethyl-3-oxopropyl)-4-(5-(trifluoromethyl)-1,2,4-oxadiazol-3-yl)benzamide [Compound 10]
- IC50 [7]: > 15 µM
- IC50 [8]: 0.933 ± 0.26 µM
